In the library only some 3% were active in any assay of this set; here they are far more common.
MEKK2wt PB1 HTS: modulators of MEK5 binding to wildtype MEKK2, primary screen, biochemical, multiplex bead flow cytometry, Alexa488-MEK5; binding response (% of control), % at 10 µM; actives 1.1% (n = 290,000); Mitogen-activated protein kinase kinase kinase 2 (Homo sapiens), Q9Y2U5; Alexa488-MEK5 binding to MEKK2 WT; actives lie on both sides; in the data active means binding response below about 67% or above about 130%
MEKK3 PB1 HTS: modulators of MEKK3-MEK5 PB1 binding, primary screen, biochemical, wildtype MEKK3, multiplex bead flow cytometry, Alexa488-MEK5; binding response (% of control), % at 10 µM; Mitogen-activated protein kinase kinase kinase 3 (Homo sapiens), Q99759; actives 1.4% (n = 290,000); bead-based flow cytometry, Alexa488-MEK5 binding to MEKK3; actives lie on both sides; 0 = blocked by unlabeled MEK5, 100 = vehicle;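 active means binding response more than 3 SD above or below the average of its plate-row segment, actives on both sides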;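 further: Alexa488 bead fluorescence after subtracting the streptavidin-only scavenger bead signal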
Target sequence (Q99759 whole entry, looked up): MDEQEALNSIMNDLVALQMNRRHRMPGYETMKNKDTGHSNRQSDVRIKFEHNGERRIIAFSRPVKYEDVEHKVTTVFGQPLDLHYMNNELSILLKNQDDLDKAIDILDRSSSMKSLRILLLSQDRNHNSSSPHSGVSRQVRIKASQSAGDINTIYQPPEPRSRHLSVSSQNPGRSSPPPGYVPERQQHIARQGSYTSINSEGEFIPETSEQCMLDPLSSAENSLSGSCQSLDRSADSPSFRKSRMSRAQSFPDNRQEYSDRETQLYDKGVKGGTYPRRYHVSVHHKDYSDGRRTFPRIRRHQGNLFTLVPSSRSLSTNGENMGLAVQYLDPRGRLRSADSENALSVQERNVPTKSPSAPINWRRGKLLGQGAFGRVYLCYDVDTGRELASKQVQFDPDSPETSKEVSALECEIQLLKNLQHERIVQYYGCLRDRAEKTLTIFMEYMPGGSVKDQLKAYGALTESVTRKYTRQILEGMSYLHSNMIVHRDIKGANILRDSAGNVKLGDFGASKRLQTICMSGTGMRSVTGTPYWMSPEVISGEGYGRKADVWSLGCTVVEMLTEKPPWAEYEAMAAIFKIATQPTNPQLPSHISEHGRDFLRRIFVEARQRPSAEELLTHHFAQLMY
UBC13 inh: UBC13 polyubiquitin chain formation inhibitors, primary screen, biochemical, TR-FRET, uHTS; Ubiquitin-conjugating enzyme E2 N (Homo sapiens), P61088; inhibition, % at 20 µM; actives 0.47% (n = 330,000); in the data active means inhibition above about 45%, passing the limit was not always enough
UCH37 DUB inh: inhibitors of human UCH37 deubiquitinase, primary screen, biochemical, Ub-AMC cleavage, fluorescence. Ubiquitin carboxyl-terminal hydrolase isozyme L5 (Homo sapiens), Q9Y5K5. purified proteasome/UCH37. inhibition, % (no concentration beside the values). actives 0.33% (n = 330,000);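 active means mean inhibition over replicate wells above about 20%, limit read from the data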;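 further: 0% = compound-free wells with enzyme and 100% = wells lacking proteasome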
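Material: Human UCH37 enzyme supplied as purified proteasome complex | Schedule: 30 min preincubation with enzyme, 25 min cleavage at room temperature | Detection: AMC fluorescence 355/460 nm | Measure: % inhibition of Ub-AMC cleavage fluorescence | Controls: Wells without proteasome as full block, compound-free enzyme plus substrate as uninhibited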
MEKK2mut PB1 HTS: MEK5 binding signal on mutant MEKK2 PB1, primary screen, biochemical, multiplex bead flow cytometry, Alexa488-MEK5. Alexa488-MEK5 binding to MEKK2 mutant. percent response, % at 10 µM. actives 0.35% (n = 290,000); in the data active means percent response above about 24%, passing the limit was not always enough
Apaf1 inhib: inhibitors of human Apaf-1 apoptosome, primary screen, biochemical, DEVD-Rh110 fluorescence, uHTS; reconstituted apoptosome caspase-3 activity; inhibition, % at 20 µM; actives 0.71% (n = 330,000); active means inhibition of at least 40% at 20 µM;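 further: plate controls were DMSO wells for no effect and DEVD-CHO caspase inhibitor wells for full effect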
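detection = Rh110 fluorescence intensity | test system = biochemical Apaf-1 apoptosome reconstitution | also added = cytochrome c and DEVD-Rh110 substrate | schedule = 30 min plus 50 min, RT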
MEKK2wt confirm: modulators of MEK5 binding to wildtype MEKK2, confirmation, biochemical, single concentration, multiplex bead flow cytometry | actives 2.4% (n = 5,900) | binding response (% of control), % at 10 µM | shares compounds with MEKK3 PB1 HTS | AID 1892, 2009 | Alexa488-MEK5 binding to MEKK2 WT; actives lie on both sides; in the data active means binding response below about 16% or above about 210%; inactive means in between
MEKK2mut confirm: mutant MEKK2 PB1-MEK5 binding signal retest – biochemical, single concentration, multiplex bead flow cytometry, confirmation. percent response, % at 10 µM. shares compounds with MEKK3 PB1 HTS. Alexa488-MEK5 binding to MEKK2 mutant. actives 2% (n = 5,900); in the data active means percent response mostly above about 71%, no sharp cut-off; inactive means mostly below about 38%;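 further: higher means compound restores mutant binding toward wildtype level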
MEKK3 confirm: MEKK3 wild-type PB1 binding to MEK5, inhibitors, confirmation, biochemical, bead multiplex flow cytometry, single concentration, wildtype. actives 1.8% (n = 5,900). binding response (% of control), % at 10 µM. shares compounds with MEKK3 PB1 HTS. Alexa488-MEK5 binding to MEKK3; hits give low values;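 active means binding response below 72% of control, or above a set upper limit, though filed actives all read lower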;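 further: 100% = DMSO only wells and 0% = binding blocked by excess unlabeled MEK5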
An asterisk follows results filed as active; [ ] = dose if it differs, or a comment.

Screening Cc1ccc(Cc2c(C)nc3nc(SCC(=O)NCc4ccco4)nn3c2C)cc1 returned MEKK2wt PB1 HTS 129.0, MEKK3 PB1 HTS 122.0*, UBC13 inh -4.2, UCH37 DUB inh 1.2, MEKK2mut PB1 HTS 6.0, Apaf1 inhib 2.2, MEKK2wt confirm 100.0, MEKK2mut confirm 3.0 and MEKK3 confirm 106.0.
Screening COc1ccc(C(CCNCc2ccc(N(C)C)cc2)c2ccccc2)cc1 (stereo not given) returned MEKK2wt PB1 HTS 159.0*, MEKK3 PB1 HTS 109.0, UBC13 inh 16.9, UCH37 DUB inh 3.5, MEKK2mut PB1 HTS 22.0, Apaf1 inhib 15.2, MEKK2wt confirm 137.0, MEKK2mut confirm 11.0 and MEKK3 confirm 98.0.
Screening COc1ccc(C(CC(=O)N2CCCC2)c2c(O)cc(OC)cc2OC)cc1 (stereo not given) returned MEKK2wt PB1 HTS 97.0, MEKK3 PB1 HTS 95.0, UBC13 inh -2.0, UCH37 DUB inh -0.4, MEKK2mut PB1 HTS 1.0 and Apaf1 inhib 16.3.
For Cc1cc(NN=Cc2ccccc2)nc(NCc2ccccc2)n1 the results were UCH37 DUB inh 0.8.
`COC(=O)c1ccc(C(c2c(C)[nH][nH]c2=O)c2c(C)[nH][nH]c2=O)cc1` gave MEKK2wt PB1 HTS 100.0, MEKK3 PB1 HTS 101.0, UBC13 inh -14.4, UCH37 DUB inh 3.4, MEKK2mut PB1 HTS 0.0 and Apaf1 inhib 11.6.
`COc1cc(-c2nc(-c3ccc(NC(=O)c4ccc5c(c4)OCO5)cc3)no2)cc(OC)c1OC` gave MEKK2wt PB1 HTS 45.0*[inhibitor], MEKK3 PB1 HTS 111.0, UBC13 inh 8.9, UCH37 DUB inh -11.4, MEKK2mut PB1 HTS -2.0, Apaf1 inhib 0.1, MEKK2wt confirm 101.0, MEKK2mut confirm -5.0 and MEKK3 confirm 96.0.
For O=C(NC(=S)Nc1ncccn1)c1ccc(F)cc1 the results were MEKK2wt PB1 HTS 97.0, MEKK3 PB1 HTS 95.0, UBC13 inh -8.8, UCH37 DUB inh 3.3, MEKK2mut PB1 HTS 2.0 and Apaf1 inhib 9.9.
`CCN(CC)c1ccc2cc(-c3nc4ccccc4[nH]3)c(=O)oc2c1` gave MEKK2wt PB1 HTS 69.0, MEKK3 PB1 HTS 95.0, UBC13 inh -18.4, UCH37 DUB inh 2.1, MEKK2mut PB1 HTS 5.0 and Apaf1 inhib -16.1.
CCCCn1cc(C(C)(C)C)c(C#N)c1NC(C)=O was read as MEKK2wt PB1 HTS 52.0*[inhibitor], MEKK3 PB1 HTS 46.0*[inhibitor], UBC13 inh -8.4, UCH37 DUB inh -1.8, MEKK2mut PB1 HTS -13.0, Apaf1 inhib 11.4, MEKK2wt confirm 101.0, MEKK2mut confirm 1.0 and MEKK3 confirm 100.0.
`CNc1ccccc1C(C)(C)c1cc(-c2cccc([N+](=O)[O-])c2)no1` gave MEKK2wt PB1 HTS 93.0, MEKK3 PB1 HTS 100.0, UBC13 inh 3.7, UCH37 DUB inh 2.1, MEKK2mut PB1 HTS -3.0 and Apaf1 inhib 7.3.

Bioassay records as filed in PubChem.
